Tests used:
[1] = Ratio of AUC (0 to 31 hrs) in Sprague-Dawley rat lung to AUC (0 to 31 hrs) in Sprague-Dawley rat plasma at 40 mg/kg, po administered as single dose; type: ADME, organism-based; design: dose 40 mg/kg, route oral
Summary of the method: (§1)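 Male specific-pathogen-free Sprague-Dawley rats (200–300 g), three per group, single gastric intubation at 2 ml/kg of a vitamin E TPGS–PEG 400 solution; food and water ad libitum. Plasma sampled 30 min to 31 h; tissues dissected from oral groups. LC-MS/MS (LLOQ 1 ng/ml plasma, 5 ng/g tissue); noncompartmental analysis; ratios from mean of three rats.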

[2] = Ratio of AUC (0 to 31 hrs) in Sprague-Dawley rat spleen to AUC (0 to 31 hrs) in Sprague-Dawley rat plasma at 40 mg/kg, po administered as single dose; type: ADME, organism-based; design: dose 40 mg/kg, route oral; summary of the method: as §1
[3] = Ratio of AUC (0 to 31 hrs) in Sprague-Dawley rat heart to AUC (0 to 31 hrs) in Sprague-Dawley rat plasma at 40 mg/kg, po administered as single dose; type: ADME, organism-based; design: dose 40 mg/kg, route oral; summary of the method: as §1
[4] = Ratio of AUC (0 to 31 hrs) in Sprague-Dawley rat thymus to AUC (0 to 31 hrs) in Sprague-Dawley rat plasma at 40 mg/kg, po administered as single dose; type: ADME, organism-based; design: dose 40 mg/kg, route oral; summary of the method: as §1
[5] = Tmax in Sprague-Dawley rat large intestine; type: ADME, tissue-based
Summary of the method: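 Male Sprague-Dawley rats given a single oral dose of 40 mg/kg in TPGS–PEG400, three per time point. Tissues dissected at times up to 31 h and measured by LC-MS/MS (LLOQ 5 ng/g).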

[6] = Inhibition of HCV 1a H77 NS3/4A protease using RetS1 as a substrate by fluorescence resonance energy transfer cleavage assay
Hepatitis C virus [7] = assay: Inhibition of HCV 1b isolate con1 NS3/4A protease using RetS1 as a substrate by fluorescence resonance energy transfer cleavage assay
Cathepsin S = Cathepsin S (Homo sapiens, UniProt P25774); assay: Inhibition of human cathepsin S in human JY cells assessed as p10 accumulation by fluorescence-based assay; type: cell-based
Summary of the method: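 Cellular cathepsin S assay in the human JY B-cell line, read as invariant chain degradation (p10 fragment accumulation). Top concentration 10 μM.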

Hepatitis C virus [8] = assay: Antiviral activity against Hepatitis C virus 1b infected in human HuH7 cells assessed as viral RNA level after 72 hrs by luciferase reporter gene assay; type: functional, organism-based, Hepacivirus hominis; conditions: genotype 1b, Huh-7, 72 h
Summary of the method: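 Huh7-Luc cells carrying a genotype 1b con1 subgenomic replicon (clone ET, firefly luciferase, adaptive mutations E1202G/T1280I/K1846T). 2,500 cells/well, serial dilutions, 0.5% DMSO final, no G418. Luciferase signal read after 72 h; EC50 taken from the dose-response curve relative to medium control.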

Hepatitis C virus [9] = assay: Antiviral activity against Hepatitis C virus 1b infected in human HuH7 cells assessed as viral RNA level after 72 hrs by quantitative reverse transcriptase PCR; type: functional, organism-based, Hepacivirus hominis; conditions: genotype 1b, Huh-7, 72 h
Summary of the method: (§2)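 Replicon cells (Huh7-Luc at 3,000/well; con1b S2204I or 1a H77 P1496L/S2204I at 6,000/well) exposed to a dilution range for 72 h in 0.5% DMSO without G418. Lysates reverse transcribed 30 min at 42°C with an HCV 5′UTR primer and an RPL13A control. Inhibition from threshold-cycle difference versus mock; EC50 taken from the dose-response curve.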

Hepatitis C virus [10] = assay: Antiviral activity against Hepatitis C virus 1b isolate con1 infected in human HuH7 cells assessed as viral RNA level after 72 hrs by quantitative reverse transcriptase PCR; type: functional, organism-based, Hepacivirus hominis; conditions: Con1, Huh-7, 72 h; summary of the method: as §2
Hepatitis C virus [11] = assay: Antiviral activity against HCV 1a H77 infected in human HuH7 cells assessed as viral RNA level after 72 hrs by quantitative reverse transcriptase PCR; type: functional, organism-based, Hepacivirus hominis; conditions: genotype 1a H77, Huh-7, 72 h; summary of the method: as §2
[12] = Cytotoxicity against human HuH7 cells infected with Hepatitis C virus subtype 1b after 3 to 4 days by resazurin proliferation assay; type: cell-based, Huh-7
Summary of the method: (§3)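 Human cell lines in DMEM with 10% heat-inactivated FBS and 2 mM L-glutamine (replicon cells plus 0.75 mg/ml G418 in maintenance). Exposed to compound for 3 to 4 days; resazurin fluorescence read-out. CC50 from inhibition curves.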

[13] = Cytotoxicity against human HuH7 cells upto 42 uM after 3 to 4 days by resazurin proliferation assay; type: cell-based; conditions: huh-7; summary of the method: as §3
HepG2 = assay: Cytotoxicity against human HepG2 cells upto 42 uM after 3 to 4 days by resazurin proliferation assay; type: cell-based; summary of the method: as §3
[14] = Cytotoxicity against human HEK293T cells upto 42 uM after 3 to 4 days by resazurin proliferation assay; type: cell-based; conditions: hek-293t; summary of the method: as §3
[15] = Cytotoxicity against human MT4 cells after 3 to 4 days by resazurin proliferation assay; type: cell-based; summary of the method: as §3
[16] = Cytotoxicity against human MRC5 cells after 3 to 4 days by resazurin proliferation assay; type: cell-based; summary of the method: as §3
[17] = Cytotoxicity against human Saos2 cells after 3 to 4 days by resazurin proliferation assay; type: cell-based, SAOS-2; summary of the method: as §3
[18] = Cytotoxicity against human HT1080 cells after 3 to 4 days by resazurin proliferation assay; type: cell-based, HT-1080; summary of the method: as §3
[19] = Cytotoxicity against staphylococcal enterotoxin B-stimulated human PBMC cells; type: cell-based
PBMC = assay: Cytostatic activity against human PBMC cells assessed as incorporation of [3H]thymidine; type: ADME, cell-based; conditions: read-out: CS50 (the source's name)
Hepatitis C virus [20] = assay: microbe, parasite or virus in culture
Hepatitis C virus [21] = assay: microbe, parasite or virus in culture; remark: listed apart in the source
Hepatitis C virus [22] = assay: microbe, parasite or virus in culture; remark: listed apart in the source
Hepatitis C virus [23] = assay: microbe, parasite or virus in culture; remark: listed apart in the source

Chain of Cathepsin S (P25774 whole entry, the tested form may be a part): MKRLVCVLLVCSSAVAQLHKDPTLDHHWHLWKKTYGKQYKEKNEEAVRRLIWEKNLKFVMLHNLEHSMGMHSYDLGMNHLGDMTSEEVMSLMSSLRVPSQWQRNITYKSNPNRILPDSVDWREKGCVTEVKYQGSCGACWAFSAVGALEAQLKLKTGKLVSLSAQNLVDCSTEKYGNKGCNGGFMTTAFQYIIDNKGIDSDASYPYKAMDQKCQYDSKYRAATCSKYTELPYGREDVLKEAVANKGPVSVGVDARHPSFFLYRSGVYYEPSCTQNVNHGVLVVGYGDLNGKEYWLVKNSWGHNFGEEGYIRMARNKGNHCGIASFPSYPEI

COc1ccc2c(O[C@@H]3C[C@H]4C(=O)N[C@]5(C(=O)NS(=O)(=O)C6CC6)C[C@H]5/C=C\CCCCN(C)C(=O)[C@@H]4C3)cc(-c3nc(C(C)C)cs3)nc2c1C [SIMEPREVIR]
Kp [1]: 0.5 | Kp [2]: 0.3 | Kp [3]: 0.5 | Kp [4]: 0.5 | Tmax [5]: 8 h | Ki [6]: 0.5 nM | Ki (Hepatitis C virus [7]): 0.4 nM | IC50 (Cathepsin S): 800 nM | EC50 (Hepatitis C virus [8]): 8.1 nM | EC90 (Hepatitis C virus [8]): 23.6 nM | EC50 (Hepatitis C virus [9]): 13 nM | EC90 (Hepatitis C virus [9]): 28.7 nM | EC50 (Hepatitis C virus [10]): 25.2 nM | EC90 (Hepatitis C virus [10]): 118 nM | EC50 (Hepatitis C virus [11]): 28.4 nM | EC90 (Hepatitis C virus [11]): 120 nM | CC50 [12]: 47 µM | Activity [13]: Non-toxic | Activity (HepG2): Non-toxic | Activity [14]: Non-toxic | CC50 [15]: 16 µM | CC50 [16]: 16 µM | CC50 [17]: 16 µM | CC50 [18]: 16 µM | CC50 [19]: 33 µM | GI50 (PBMC): 10 µM | EC50 ratio (Hepatitis C virus [20]): 1.4 | EC50 ratio (Hepatitis C virus [21]): 1.7 | EC50 ratio (Hepatitis C virus [22]): 1.8 | EC50 ratio (Hepatitis C virus [23]): 1.4

From ChEMBL document CHEMBL1671650, “In vitro activity and preclinical profile of TMC435350, a potent hepatitis C virus protease inhibitor” (Antimicrob Agents Chemother, 2009)
